In assay [1] the test system is CCRF-CEM. The assay can be described thus: Ratio of IC50 for teniposide-resistant CEM/VM1 cells over IC50 for drug-sensitive CCRF-CEM cells. In kind it is functional, Homo sapiens.
For assay [2], the system named is CCRF-CEM. Description: Ratio of IC50 for vinblastine-resistant CEM/VLB100 cells over IC50 for drug-sensitive CCRF-CEM cells. In kind it is functional, Homo sapiens.
In assay [3] the test system is CCRF-CEM. The assay can be described thus: Cytotoxicity against drug-sensitive CCRF-CEM cells after 72 hrs. In kind it is cell-based. Conditions: Homo sapiens. The essentials: (§1)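 Leukemic lymphoblasts (parent CCRF-CEM, Pgp-overexpressing CEM/VLB100, topo II-altered CEM/VM-1) grown in RPMI 1640 with 10% FCS and antibiotics, 37 °C, 5% CO2. Serial dilutions in medium added to 2 × 10⁵ cells/mL for 3 days, medium not renewed. Survivors counted on a Coulter counter. Triplicate, averaged.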

Assay [4] in a line: Cytotoxicity against teniposide-resistant CEM/VM1 cells after 72 hrs. In kind it is cell-based. Conditions: Homo sapiens, CEM-VM1, 72 h. In short, it runs like this: as §1
Assay [5] is described as follows: Cytotoxicity against vinblastine-resistant CEM/VLB100 cells after 72 hrs. In kind it is cell-based. Particulars: Homo sapiens, CEM/VLB100, 72 h. In short, it runs like this:
as §1

Each structure is given as a SMILES string.

For `COc1cccc2c1C(=O)c1c(O)c3c(c(O)c1C2=O)C[C@@](O)(C(=O)CO)C[C@@H]3O[C@H]1C[C@H](N)[C@H](O)[C@H](C)O1` [DOXORUBICIN], the “Ratio IC50” value in the assay with CCRF-CEM [1] is given as 9; with CCRF-CEM [2] it was 62. Moreover, the concentration for half-maximal inhibition (IC50) amounted to 60 nM in the assay on CCRF-CEM [3], 550 nM in assay [4] and 3710 nM in assay [5].

Source of the values: ChEMBL document CHEMBL1142957, “Total structure and inhibition of tumor cell proliferation of laxaphycins” (J Med Chem, 2007).
